From PubChem
Compounds with a hit are over-represented: about 4.3% of the library has one in this group of screens.
RAM inhibit – yeast RAM network inhibition; S. cerevisiae dse1pr::URA3 reporter, 5-FOA growth OD615, 2 d; analog-sensitive cbk1-as2 kinase mutant strain; inhibition, % at 50 µM; 190,000 compounds, 1.8% hits; AID 868;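 active = inhibition above a set limit, 3 SD over mean compound inhibition, cut at about 8.4% in these data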;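 note: 0% = DMSO-only wells with no growth and 100% = 10 µM 1-NA-PP1 full growth; inhibition rescues growth on 5-FOA so higher OD means more RAM inhibition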
BB579 growth dn – chemicals that inhibit yeast BB579 growth in restrictive medium (lifespan-shortening candidates). 140,000 compounds, 0.51% hits. AID 804. inhibition, % at 10 µM. S. cerevisiae BB579 growth, OD615, 48 h;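 active = inhibition above a set limit, 3 SD over the mean compound inhibition, cut at about 44% in these data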
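Test system: S. cerevisiae DeaD strain BB579 yeast; Medium: restrictive CSMM-D medium; Compound: one dose, 10 µM compound with 0.25% DMSO; Incubation: 4 h cell preincubation, 48 h compound exposure, 30 °C humidified; Signal: OD at 615 nm; Benchmarks: amphotericin B at 10 µg/mL as positive control.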
Yeast life ext – yeast lifespan extension | 130,000 compounds, 0.68% hits | S. cerevisiae growth with nicotinamide, OD615; deaD strain in restrictive glucose medium | inhibition of the nicotinamide effect, % at 10 µM;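 active = inhibition above a set limit, placed 3 SD over the median of all compounds, cut at about 26% in these data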;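 note: 0% = nicotinamide-treated wells and 100% = cells grown without nicotinamide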
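Material: Modified budding yeast, DeaD strain | Medium: Restrictive glucose medium | Probe or stimulus: 1.5 mM nicotinamide | Dosing: Single dose 10 µM compound, 0.25% DMSO | Times: 48 h at 30 °C | Technique: OD615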
WT yeast gro inh – growth inhibition of WT yeast, mitochondrial fusion screen. inhibition, % at 10 µM. 190,000 compounds, 2.1% hits. mitochondrial fusion phenotypic screen, WT strain; in the data active = inhibition above about 58%; tested in S. cerevisiae
The depositor's hits bear a star.

Screening Cc1cccc(OCCCC(=O)Nc2ccc3c(c2)OCO3)c1 returned RAM inhibit 1, BB579 growth dn -38, Yeast life ext -27 and WT yeast gro inh 74*.
Cc1cccc(OCC(=O)Nc2nc3ccc([N+](=O)[O-])cc3s2)c1C was read as RAM inhibit 5, BB579 growth dn -62, Yeast life ext -16 and WT yeast gro inh 65*.
For Cc1cc(C)cc(NC(=O)C(=O)NCCCN2CCOCC2)c1 the results were RAM inhibit 0 and WT yeast gro inh -9.
Screening CCOCCCNC(=O)c1ccc2c(c1)N=C(CC)c1cc(Br)ccc1S2 returned RAM inhibit 3 and WT yeast gro inh 5.
For O=C(NCCN1CCOCC1)c1cc(Sc2ccccc2Cl)nc2ccccc12 the results were RAM inhibit -1, BB579 growth dn 19, Yeast life ext -3 and WT yeast gro inh -19.
`CCn1nc(CC(=O)O)c2ccccc2c1=O` gave RAM inhibit 0 and WT yeast gro inh 7.
Screening CCOC(=O)C1CCCN(c2ccc(NC(=O)c3snc4c(=O)[nH]c(C)nc34)cc2)C1 (centres undefined) returned RAM inhibit 9.8*, BB579 growth dn -18, Yeast life ext -7 and WT yeast gro inh 12.
For CCOC(=O)C1CCN(c2ccc([N+](=O)[O-])cc2)CC1 the results were RAM inhibit 1 and WT yeast gro inh -26.
COc1ccc(NS(=O)(=O)c2ccc(OCC(=O)N3CCOCC3)cc2)cc1 was read as RAM inhibit 0, BB579 growth dn -38, Yeast life ext 1 and WT yeast gro inh 4.
Screening c1cnc2c(c1)ccc1cccnc12 returned RAM inhibit 0, BB579 growth dn 99*, Yeast life ext -9 and WT yeast gro inh 35.
For COc1ccccc1NC(=O)c1ccc(-c2ccc(Br)cc2)o1 the results were RAM inhibit 11*, BB579 growth dn -56, Yeast life ext -6 and WT yeast gro inh 8.
COc1ccc(C(=O)CSc2nnc(-c3cc(C)cc(C)c3)o2)cc1 was read as RAM inhibit 10.0*, BB579 growth dn -28, Yeast life ext 1 and WT yeast gro inh -12.
For COc1ccc(Cn2c(-c3ccc(OC)cc3)nc3ccccc32)cc1 the results were RAM inhibit -1, BB579 growth dn -38 and WT yeast gro inh 55.
For CCCCCCC(=O)Oc1ccc(N2C(=O)CCC2=O)cc1 the results were RAM inhibit 0 and WT yeast gro inh 17.
For CCOc1ccc(N(C(C)=O)c2nc(C)cc(C)c2C#N)cc1 the results were RAM inhibit 0, BB579 growth dn 11 and WT yeast gro inh -1.
CCOC(=O)C1C(=O)C(C(C)=O)C(=O)CC1CC(C)SCC (centres undefined) was read as RAM inhibit -2, BB579 growth dn -50, Yeast life ext 93* and WT yeast gro inh -13.
For CN(C)c1ccc(NC(=O)c2sc(SCC(=O)Nc3ccc(Br)cc3)nc2N)cc1 the results were RAM inhibit 8.7*, BB579 growth dn -43, Yeast life ext 0 and WT yeast gro inh 19.
For O=C(CSCc1ccc(Br)cc1)NCc1ccccn1 the results were RAM inhibit 1 and WT yeast gro inh -9.
Screening CCCCc1ccc(-n2c(Cc3cccs3)n[nH]c2=S)cc1 returned RAM inhibit 0 and WT yeast gro inh 74*.
`CC(C)(C)c1ccccc1NC(=S)NC1CCCCC1` gave RAM inhibit 6 and WT yeast gro inh 66*.
NNC(=O)c1sc2cc(C(F)(F)F)cnc2c1-c1cccnc1 was read as RAM inhibit -1 and WT yeast gro inh -10.
Screening Cc1ccc(C(=O)CSc2nnc(COc3cccc(C)c3)o2)cc1 returned RAM inhibit 9.9*, BB579 growth dn -30, Yeast life ext -2 and WT yeast gro inh -1.
`COc1ccccc1CNC(=S)NCCc1ccccc1` gave RAM inhibit 1, BB579 growth dn -27, Yeast life ext -1 and WT yeast gro inh 69*.
C#CCOCCOCCOCCNc1nc(N2CCN(C(=O)[C@H](C)n3cc(CCCN=C(N)N)nn3)CC2)nc(N2CCN(C(=O)[C@H](C)n3cc(CCCN=C(N)N)nn3)CC2)n1 was read as RAM inhibit -1, BB579 growth dn -16, Yeast life ext 3 and WT yeast gro inh -26.
O=C(NC1CCS(=O)(=O)C1)c1ccc(-c2ccc(Br)cc2)o1 (centres undefined) was read as RAM inhibit 4, BB579 growth dn -50, Yeast life ext -14 and WT yeast gro inh 82*.
